DENV2 CPE: inhibitors of DENV2 cytopathic effect | DENV2-infected cells, cytopathic effect rescue, plate reader | CPE inhibition, % at 9.99 µM | 350,000 tested, 1.7% active | AID 651640; in the data active = CPE inhibition above about 20%, passing the limit was not always enough; tested in BHK-21 cells;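 note: 0% = median of neutral control wells and 100% = median of positive control wells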
Ecoli rRNA inh: inhibitors of bacterial rRNA selective over humanized ribosomes | E. coli WT GFP vs humanized-ribosome RFP mutants, fluorescence, 24 h; hits give low values; DMSO median 0, no signal -100 | GFP signal change (wild-type ribosome), % (concentration not given with the values) | 350,000 tested, 1.6% active;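 active = significant combined selectivity score with lowered wild-type GFP, culture density cut under 30%, mutant RFP and density less affected; inactive = any of these conditions unmet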
AF4-AF9 inh: MLL-AF4/AF9 protein interaction inhibition; 350,000 tested, 0.47% active; AlphaScreen, biotin-AF4 peptide binding to FLAG-AF9; inhibition, % at 10 µM;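 active = every replicate reaching a set inhibition limit, whatever the replicate mean, cut at about 25% in these data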;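 note: 0% = plate neutral control median and 100% = total signal loss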
Target sequence (P42568 whole entry, looked up): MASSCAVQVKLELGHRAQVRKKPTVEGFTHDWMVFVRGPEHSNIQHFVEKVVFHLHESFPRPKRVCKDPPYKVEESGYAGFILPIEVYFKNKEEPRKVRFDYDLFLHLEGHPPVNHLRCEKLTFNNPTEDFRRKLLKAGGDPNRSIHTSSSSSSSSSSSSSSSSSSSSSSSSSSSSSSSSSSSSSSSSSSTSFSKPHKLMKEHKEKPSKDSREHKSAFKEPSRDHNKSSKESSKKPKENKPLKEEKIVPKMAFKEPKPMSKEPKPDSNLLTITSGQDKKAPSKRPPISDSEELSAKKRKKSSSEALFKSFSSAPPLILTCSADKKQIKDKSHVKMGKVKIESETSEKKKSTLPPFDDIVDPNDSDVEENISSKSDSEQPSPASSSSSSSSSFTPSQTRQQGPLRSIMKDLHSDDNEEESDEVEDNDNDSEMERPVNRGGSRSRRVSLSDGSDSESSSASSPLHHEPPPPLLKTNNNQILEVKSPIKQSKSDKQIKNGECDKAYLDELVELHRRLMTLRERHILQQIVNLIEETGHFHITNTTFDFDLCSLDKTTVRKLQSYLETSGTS
S100A4 inh HTS: S100A4-myosin IIA interaction inhibition | inhibition, % at 10.7 µM | S100A4/TAMRA-MyoIIA peptide fluorescence polarization | 360,000 tested, 0.14% active | P26447;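 active = mean inhibition of at least 70% across replicates, with every replicate also reaching that level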
Target sequence (P26447 whole entry, looked up): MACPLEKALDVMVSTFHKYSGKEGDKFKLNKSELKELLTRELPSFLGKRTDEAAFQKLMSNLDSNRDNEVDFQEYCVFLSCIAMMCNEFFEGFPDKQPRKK
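assay system = human S100A4 monomer with TAMRA-labelled myosin IIA peptide | also added = labelled myosin peptide probe, 5 nM | incubation = 5 min between mix addition and reading | control set = DMSO and TFP controls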
PfHsp90 yeast 2: reduces growth (ATP signal) of yeast expressing P. falciparum Hsp90. S. cerevisiae expressing PfHsp90, BacTiter-Glo ATP, 48 h; yeast lacking PDR1 and PDR3 efflux regulators. inhibition, % at 9.4 µM. AID 504621. 310,000 tested, 0.32% active;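 active = every replicate shows inhibition above about 80%, whatever the replicate mean, limit read from the data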;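 note: 0% = DMSO neutral controls and 100% = 20 µM radicicol positive controls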
Cneo AK release: causes C. neoformans cell lysis; adenylate kinase release luminescence, 4 h; normalised: neutral wells 0, clomiphene wells 100; lysis activity, % at 15 µM; 360,000 tested, 0.2% active;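 active = mean lysis activity across replicates of at least 80%, whatever share of replicates individually reach that level; inactive = mean lysis activity below 80%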
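Test system: log-phase Cryptococcus neoformans yeast cells; Quantity: yeast cell density of 5 × 10^6 cells/mL; Buffer or medium: YPD; Doses: single compound concentration per well; Timing: 4 h at 37 °C static, read 1 h later; Measured by: AK luminescence; Read-out basis: lysis from increased AK signal; Control set: Clomiphene as positive control.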
* hit, by the source's call. Hits are enriched below; roughly 3.2% of the tested compounds scored in any of these assays.

How did CCc1ccccc1N(CC)C(=O)C1CCN(c2ncnc3c2nc2n3CCCCC2)CC1 do in these assays?
DENV2 CPE: 8.5; Ecoli rRNA inh: -9.5; AF4-AF9 inh: 5.8; S100A4 inh HTS: 5.1; PfHsp90 yeast 2: -6.2; Cneo AK release: 10.5

How did Cc1noc(C)c1NC(=O)Nc1ccc2c(c1)C(=O)N([C@@H](C)CO)C[C@@H](C)[C@@H](CN(C)C(=O)Nc1cccc3ccccc13)OCCCC[C@@H](C)O2 do in these assays?
DENV2 CPE: -12.0; Ecoli rRNA inh: 1.2; Cneo AK release: -11.8

Results for C[C@H](CO)N1C[C@H](C)[C@@H](CN(C)Cc2ccc3c(c2)OCO3)Oc2ccc(NC(=O)Cc3cn(C)c4ccccc34)cc2CC1=O ?
DENV2 CPE: -7.3; Ecoli rRNA inh: 4.4; AF4-AF9 inh: 12.7; S100A4 inh HTS: -16.4; Cneo AK release: -1.7

Results for O=S1(=O)CC(N2CCN(Cc3ccccc3F)CC2)CN1Cc1cn(Cc2ccc(F)cc2)nn1 (stereo not drawn) ?
DENV2 CPE: 4.7; Ecoli rRNA inh: -1.3; AF4-AF9 inh: -1.0; S100A4 inh HTS: -1.2

What do the screens show for `CCC(=O)N1[C@@H](CO)[C@@H](c2ccccc2)C12CN(C(=O)c1ccc3c(c1)OCO3)C2`?
DENV2 CPE: -3.6; Ecoli rRNA inh: -1.6; AF4-AF9 inh: 0.6; S100A4 inh HTS: 14.4

What do the screens show for `C/C(=N\NC(=O)c1ccc(Cn2cc([N+](=O)[O-])cn2)o1)c1cccc(NC(=O)C(C)C)c1`?
DENV2 CPE: 27.6*; Ecoli rRNA inh: 4.2; AF4-AF9 inh: 4.4; S100A4 inh HTS: 1.7; PfHsp90 yeast 2: -53.8

How did COc1ccccc1CNc1ccc(Br)cn1 do in these assays?
DENV2 CPE: -5.1; Ecoli rRNA inh: -29.5*; AF4-AF9 inh: 0.8; S100A4 inh HTS: -3.6; PfHsp90 yeast 2: -21.7; Cneo AK release: 0.4

Results for C[C@@H]1CN([C@H](C)CO)C(=O)c2cccc(NC(=O)Nc3ccccc3)c2O[C@H]1CN(C)C(=O)Nc1ccccc1 ?
DENV2 CPE: 52.3*; Ecoli rRNA inh: -5.9; AF4-AF9 inh: -2.6; S100A4 inh HTS: 7.5; Cneo AK release: -8.3

What do the screens show for `Cc1ccc(NC(=O)c2ncn(CCCNCCCN(C)C)n2)cc1C`?
DENV2 CPE: -17.1; Ecoli rRNA inh: 2.9; AF4-AF9 inh: 5.6; S100A4 inh HTS: 8.6; PfHsp90 yeast 2: -20.6; Cneo AK release: 9.4

Results for O=C1C=CC(=O)N1c1cccc(-c2ccccc2)c1 ?
DENV2 CPE: -1.8; Ecoli rRNA inh: 0.5; AF4-AF9 inh: -3.2; S100A4 inh HTS: -1.0; PfHsp90 yeast 2: 106.8*

Results for C[C@H](CO)N1C[C@H](C)[C@@H](CN(C)Cc2ccc(Oc3ccccc3)cc2)Oc2ccc(NC(=O)Nc3ccc4c(c3)OCO4)cc2C1=O ?
DENV2 CPE: -8.8; Ecoli rRNA inh: 1.6; AF4-AF9 inh: 11.6; S100A4 inh HTS: -1.7; Cneo AK release: 100.8*

How did Cn1c(CO)cnc1SCC(=O)c1ccc(F)cc1 do in these assays?
DENV2 CPE: 1.0; Ecoli rRNA inh: -5.0; AF4-AF9 inh: -0.6; S100A4 inh HTS: -3.8; PfHsp90 yeast 2: 12.3; Cneo AK release: 3.1

What do the screens show for `CC1(C)C2CCC(C2)C1(C)N=C1OC(CCl)CS1` (stereo not drawn)?
DENV2 CPE: -3.0; Ecoli rRNA inh: -21.9*; S100A4 inh HTS: 3.9; PfHsp90 yeast 2: -14.0; Cneo AK release: 4.1

What do the screens show for `NC(=O)c1c(N)[nH]c(C(=O)c2ccccc2)c1-c1ccc(Cl)cc1Cl`?
DENV2 CPE: -6.9; Ecoli rRNA inh: -16.4; AF4-AF9 inh: 1.9; S100A4 inh HTS: 2.3

Results for O=C(C[C@H]1CC[C@@H]2[C@H](COC[C@@H](O)CN2C(=O)Cc2ccccc2)O1)NC1CCCC1 ?
DENV2 CPE: inconclusive; Ecoli rRNA inh: -2.2; AF4-AF9 inh: 1.0; S100A4 inh HTS: 89.6*; Cneo AK release: 0.3

Results for CCN(CC)S(=O)(=O)c1ccc(NC(=O)C2CCCN(C(=O)c3ccc(Cl)cc3)C2)cc1 (stereo not drawn) ?
DENV2 CPE: 3.6; Ecoli rRNA inh: -22.7*; AF4-AF9 inh: -10.4; S100A4 inh HTS: 4.1; PfHsp90 yeast 2: 5.7; Cneo AK release: -0.8

What do the screens show for `Cc1[nH]c2ccc(C(=O)N3CCN(c4cccc(Cl)c4)CC3)cc2c1C`?
DENV2 CPE: inconclusive; Ecoli rRNA inh: -11.0; AF4-AF9 inh: -2.8; S100A4 inh HTS: -7.0; PfHsp90 yeast 2: 93.0*

Results for COc1cccc(C(=O)N2C[C@@H]3[C@H](c4ccccc42)[C@H](CO)N3C(=O)c2ccc(F)cc2)c1 ?
DENV2 CPE: -8.6; Ecoli rRNA inh: 2.7; AF4-AF9 inh: -5.0; S100A4 inh HTS: 26.3; Cneo AK release: 2.1

What do the screens show for `CCCCOC(=O)C1CN(c2ccccc2)N=C1C(C)=O` (stereo not drawn)?
DENV2 CPE: inconclusive; Ecoli rRNA inh: -32.5*; AF4-AF9 inh: -2.6; S100A4 inh HTS: 1.5; PfHsp90 yeast 2: -2.6

How did O=C(NCCCN1CCOCC1)c1cc(-c2ccccc2)nc2ccccc12 do in these assays?
DENV2 CPE: -2.9; Ecoli rRNA inh: 12.6; AF4-AF9 inh: -0.3; S100A4 inh HTS: -0.7; PfHsp90 yeast 2: 32.2; Cneo AK release: -4.4

How did CC(C)NC(=O)N[C@H]1CC[C@@H](CC(=O)NCCN2CCCC2)O[C@@H]1CO do in these assays?
DENV2 CPE: inconclusive; Ecoli rRNA inh: 3.8; AF4-AF9 inh: -0.6; S100A4 inh HTS: -0.4; Cneo AK release: 0.6

How did COc1ccc2c3c(n(C)c2c1)[C@H](CO)N(Cc1ccccc1F)CC31CCN(C(C)=O)CC1 do in these assays?
DENV2 CPE: 93.3*; Ecoli rRNA inh: 3.3; AF4-AF9 inh: 4.9

What do the screens show for `C[C@H](CO)N1C[C@H](C)[C@@H](CN(C)C(=O)Nc2ccccc2)Oc2ccc(NC(=O)Nc3cccc4ccccc34)cc2CC1=O`?
DENV2 CPE: 19.9; Ecoli rRNA inh: 1.9; AF4-AF9 inh: 2.0; S100A4 inh HTS: -6.2; Cneo AK release: -0.1

How did C[C@H]1CN([C@@H](C)CO)C(=O)c2cc(NS(=O)(=O)c3ccc(F)cc3)ccc2O[C@H]1CN(C)C(=O)Nc1cccc2ccccc12 do in these assays?
DENV2 CPE: 1.7; Ecoli rRNA inh: 2.2; AF4-AF9 inh: -3.7; S100A4 inh HTS: -8.2; Cneo AK release: -7.5

How did C[C@@H]1CN([C@@H](C)CO)C(=O)c2cc(NC(=O)CCC(F)(F)F)ccc2O[C@H]1CN(C)Cc1ccccc1 do in these assays?
DENV2 CPE: 6.3; Ecoli rRNA inh: -1.4; AF4-AF9 inh: -2.2; S100A4 inh HTS: 10.8; Cneo AK release: 0.9
